Reference: ChEMBL document CHEMBL3102816, “Design, synthesis and molecular modeling of novel N-acylhydrazone derivatives as pyruvate dehydrogenase complex E1 inhibitors” (Bioorg Med Chem, 2014)
pIC50: −log10 of the molar value.

Assay: Inhibition of Escherichia coli […] expressed in Escherichia coli TB1 using sodium pyruvate as substrate assessed as reduction of 2,6-DCPIP preincubated for 3 mins followed by ThDP addition
In short: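 MBP-fused E. coli PDHc-E1 from plasmid pMal-C2X in strain TB1 (LB with 2% glucose, ampicillin, 37 °C to A600 0.6–0.8; 0.5 mM IPTG, 7 h, 25 °C), MBP affinity-purified, Bradford-quantified. Reaction: 50 mM K3PO4 pH 7.2, 2.0 mM pyruvate, 0.8 mM 2,6-DCPIP, enzyme, inhibitor at varied concentrations; 3 min at 37 °C, then ThDP added; DCPIP reduction read at 600 nm.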

In order of rising pIC50:
1. Cc1ncc(Cn2nnc(C(=O)N/N=C/c3ccccc3)c2C)c(N)n1  3.96
2. Cc1ncc(Cn2nnc(C(=O)N/N=C/c3ccccc3Br)c2C)c(N)n1  4.27
3. Cc1ccc(/C=N/NC(=O)c2nnn(Cc3cnc(C)nc3N)c2C)cc1  4.30
4. Cc1ncc(Cn2nnc(C(=O)N/N=C/c3cccc(O)c3)c2C)c(N)n1  4.63
5. Cc1ncc(Cn2nnc(C(=O)N/N=C/c3ccccn3)c2C)c(N)n1  4.64
6. Cc1cccc(/C=N/NC(=O)c2nnn(Cc3cnc(C)nc3N)c2C)c1  4.68
7. Cc1ncc(Cn2nnc(C(=O)N/N=C/c3ccc4c(c3)OCO4)c2C)c(N)n1  4.84
8. Cc1ncc(Cn2nnc(C(=O)N/N=C/c3ccccc3Cl)c2C)c(N)n1  4.87
9. Cc1ncc(Cn2nnc(C(=O)N/N=C/c3ccccc3O)c2C)c(N)n1  4.93
10. Cc1ncc(Cn2nnc(C(=O)N/N=C/c3ccc(F)cc3)c2C)c(N)n1  5.10
11. Cc1ncc(Cn2nnc(C(=O)N/N=C/c3ccc(O)cc3)c2C)c(N)n1  5.46
12. Cc1ncc(Cn2nnc(C(=O)N/N=C/c3ccc(Cl)cc3)c2C)c(N)n1  5.63
13. Cc1ncc(Cn2nnc(C(=O)N/N=C/c3ccc(Br)cc3)c2C)c(N)n1  5.72
14. Cc1ncc(Cn2nnc(C(=O)N/N=C/c3ccc(C(F)(F)F)cc3)c2C)c(N)n1  5.72
15. Cc1ncc(Cn2nnc(C(=O)N/N=C/c3ccc(Cl)c([N+](=O)[O-])c3)c2C)c(N)n1  5.77
16. Cc1ncc(Cn2nnc(C(=O)N/N=C/c3ccc([N+](=O)[O-])cc3)c2C)c(N)n1  6.19
